According to ChEMBL document CHEMBL4229495 (Bioorg Med Chem, 2018):

How the values were obtained:
[1] = molecular target: T1, Tyrosyl-DNA phosphodiesterase 1 (Homo sapiens, UniProt Q9NUW8); assay: Inhibition of recombinant Tdp1 (unknown origin) using 5'-(5,6 FAM-aac gtc agg gtc ttc c-BHQ1)-3' as substrate measured every 55 secs for 8 mins by fluorimetric assay
[2] = Cytotoxicity against human A549 cells after 72 hrs by MTT assay; assay type: cell-based
Outline: (§1)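 Cells seeded at ~2000 per well and grown 24 h at 37 °C, 5% CO2 in IMDM with 10% FBS plus penicillin/streptomycin. Then exposed to the compound (1 to 100 µM) for 72 h. Viability read by MTT as A570 versus DMSO control. CC50 interpolated from the dose-response curve. Mean ± SD of triplicates.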

[3] = Cytotoxicity against HEK293 cells after 72 hrs by MTT assay; assay type: cell-based; details: human; outline: as §1
Tdp1 [4] = assay: Selectivity index, ratio of CC50 for human A549 cells to IC50 for recombinant Tdp1 (unknown origin) using 5'-(5,6 FAM-aac gtc agg gtc ttc c-BHQ1)-3' as substrate; assay type: toxicity; details: A549 cells (CC50) and recombinant Tdp1 (IC50), probe 5'-(5,6 FAM-aac gtc agg gtc ttc c-BHQ1)-3'
Tdp1 [5] = assay: Selectivity index, ratio of CC50 for HEK293 cells to IC50 for recombinant Tdp1 (unknown origin) using 5'-(5,6 FAM-aac gtc agg gtc ttc c-BHQ1)-3' as substrate; assay type: toxicity; details: human, HEK293 cells (CC50) and recombinant Tdp1 (IC50), probe 5'-(5,6 FAM-aac gtc agg gtc ttc c-BHQ1)-3'
A549 [6] = assay: Potentiation of topotecan-induced cytotoxicity against human A549 cells assessed as topotecan CC50 at 1 uM after 72 hrs by MTT assay (reference value: 111 +/- 27 nM); assay type: functional; details: A549, 72 h
[7] = molecular target: T1, Tyrosyl-DNA phosphodiesterase 1; assay: Inhibition of recombinant Tdp1 (unknown origin) using 5'-([32P]-aac gtc agg gtc ttc c-tyrosine)-3' as substrate measured after 5 mins by electrophoresis method
[8] = molecular target: T1, Tyrosyl-DNA phosphodiesterase 1; assay: Inhibition of recombinant Tdp1 (unknown origin) using 5'-([32P]-aac gtc agg gtc ttc c-BHQ1)-3' as substrate measured after 20 mins by electrophoresis method
A549 [9] = assay: Potentiation of topotecan-induced cytotoxicity against human A549 cells assessed as fold reduction in topotecan CC50 at 1 uM after 72 hrs by MTT assay relative to topotecan alone; assay type: functional
Outline: (§2)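 A-549 or HEK-293 cells (~2000/well) preincubated 24 h at 37 °C in IMDM with 10% FBS, penicillin/streptomycin, 5% CO2. Then treated with varied topotecan concentrations with or without inhibitor at 1 µM for 72 h. Viability read by MTT (A570) against DMSO control. Topotecan CC50 interpolated from dose-response curves, mean ± SD of triplicates.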

HEK293 = assay: Potentiation of topotecan-induced cytotoxicity against HEK293 cells assessed as fold reduction in topotecan CC50 at 1 uM after 72 hrs by MTT assay relative to topotecan alone; assay type: cell-based; details: human, hek293, 72 h; outline: as §2

T1 sequence (Q9NUW8 whole entry): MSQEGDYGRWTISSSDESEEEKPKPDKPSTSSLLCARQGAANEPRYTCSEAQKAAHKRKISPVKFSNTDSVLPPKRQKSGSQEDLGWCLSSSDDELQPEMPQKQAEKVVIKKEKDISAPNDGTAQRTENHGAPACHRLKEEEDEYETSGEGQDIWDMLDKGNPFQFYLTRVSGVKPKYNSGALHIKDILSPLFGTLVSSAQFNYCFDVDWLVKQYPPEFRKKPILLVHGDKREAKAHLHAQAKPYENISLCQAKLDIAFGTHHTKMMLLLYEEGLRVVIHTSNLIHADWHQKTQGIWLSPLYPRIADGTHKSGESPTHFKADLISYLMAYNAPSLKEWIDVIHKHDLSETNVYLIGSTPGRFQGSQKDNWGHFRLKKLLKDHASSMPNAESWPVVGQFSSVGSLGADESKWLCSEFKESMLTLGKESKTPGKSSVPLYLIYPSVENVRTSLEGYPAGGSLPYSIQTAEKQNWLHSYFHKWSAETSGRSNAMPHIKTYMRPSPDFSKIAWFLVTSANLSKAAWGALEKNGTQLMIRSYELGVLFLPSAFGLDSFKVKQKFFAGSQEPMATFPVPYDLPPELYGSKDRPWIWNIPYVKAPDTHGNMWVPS

`COc1ccccc1/C=C1\Oc2c(C)c(O)c3c(c2C1=O)OC1=CC(O)=C(C(C)=O)C(=O)[C@@]13C` showed an IC50 [1] of 390 nM.
`CC(=O)C1=C(O)C=C2Oc3c4c(c(C)c(O)c3[C@@]2(C)C1=O)O/C(=C\c1ccc(Br)cc1)C4=O` gave a CC50 at 72 h [2] of 10000 nM, a CC50 at 72 h [3] of 14600 nM and a selectivity ratio (Tdp1 [4]) of 66.7. For the same compound, the selectivity ratio (Tdp1 [5]) was 97.3 and the CC50 (A549 [6]) was 162 nM.
Compound `CC(=O)C1=C(O)C=C2Oc3c4c(c(C)c(O)c3[C@@]2(C)C1=O)O/C(=C\c1ccncc1)C4=O` has an IC50 [1] of 810 nM.
`CC(=O)C1=C(O)C=C2Oc3c4c(c(C)c(O)c3[C@@]2(C)C1=O)O/C(=C\c1cccnc1)C4=O` showed an IC50 [1] of 450 nM.
For `CC(=O)C1=C(O)C=C2Oc3c4c(c(C)c(O)c3[C@@]2(C)C1=O)O/C(=C\c1sccc1C)C4=O`, the IC50 [1] was 630 nM.
Work on `CC(=O)C1=C(O)C=C2Oc3c4c(c(C)c(O)c3[C@@]2(C)C1=O)O/C(=C\c1ccccc1)C4=O` yielded an IC50 [1] of 720 nM.
`CC(=O)C1=C(O)C=C2Oc3c4c(c(C)c(O)c3[C@@]2(C)C1=O)O/C(=C\c1ccc(C)s1)C4=O` showed an IC50 [1] of 840 nM.
`CC(=O)C1=C(O)C=C2Oc3c4c(c(C)c(O)c3[C@@]2(C)C1=O)O/C(=C\c1ccccn1)C4=O` showed an IC50 [1] of 860 nM.
Work on `CC(=O)C1=C(O)C=C2Oc3c4c(c(C)c(O)c3[C@@]2(C)C1=O)O/C(=C\c1ccc(Cl)cc1)C4=O` yielded an IC50 [1] of 1220 nM.
For `CC(=O)C1=C(O)C=C2Oc3c4c(c(C)c(O)c3[C@@]2(C)C1=O)O/C(=C\c1ccc(O)cc1)C4=O`, the IC50 [1] was 1590 nM.
`CC(=O)C1=C(O)C=C2Oc3c4c(c(C)c(O)c3[C@@]2(C)C1=O)O/C(=C\c1cc(Br)cc(Br)c1)C4=O` showed an IC50 [1] of 530 nM, an IC50 [7] of 4000 nM and an IC50 [8] of 640 nM.
`CC(=O)C1=C(O)C=C2Oc3c4c(c(C)c(O)c3[C@@]2(C)C1=O)O/C(=C\c1cc(Br)cs1)C4=O` showed an IC50 [1] of 600 nM.
Compound `CC(=O)C1=C(O)C=C2Oc3c4c(c(C)c(O)c3[C@@]2(C)C1=O)O/C(=C\c1ccc(Br)s1)C4=O` has a CC50 at 72 h [2] of 8700 nM, an IC50 [1] of 63 nM and a CC50 at 72 h [3] of 15700 nM. The selectivity ratio (Tdp1 [4]) was 138, the selectivity ratio (Tdp1 [5]) was 249 and the CC50 (A549 [6]) was 47 nM. For the same compound, the “fold change (FC)” value (A549 [9]) was 2 and the fold change (FC) (HEK293) was 2 to 4.
Compound `CC(=O)C1=C(O)C=C2Oc3c4c(c(C)c(O)c3[C@@]2(C)C1=O)O/C(=C\c1ccc(F)cc1)C4=O` has an IC50 [1] of 980 nM.
Work on `CC(=O)C1=C(O)C=C2Oc3c4c(c(C)c(O)c3[C@@]2(C)C1=O)O/C(=C\c1ccc[nH]1)C4=O` yielded an IC50 [1] of 3650 nM.
For `CC(=O)C1=C(O)C=C2Oc3c4c(c(C)c(O)c3[C@]2(C)C1=O)O/C(=C\c1ccc(Br)s1)C4=O`, the IC50 [1] was 81 nM.
`COc1ccc(/C=C2\Oc3c(C)c(O)c4c(c3C2=O)OC2=CC(O)=C(C(C)=O)C(=O)[C@@]24C)cc1` showed a CC50 at 72 h [2] of 8300 nM, an IC50 [1] of 340 nM and a CC50 at 72 h [3] of 15800 nM. The selectivity ratio (Tdp1 [4]) was 24.4, the selectivity ratio (Tdp1 [5]) was 46.5 and the CC50 (A549 [6]) was 90 nM.
With `CC(=O)C1=C(O)C=C2Oc3c4c(c(C)c(O)c3[C@@]2(C)C1=O)O/C(=C\c1ccco1)C4=O` the IC50 [1] was 5500 nM.
With `COc1ccc(/C=C2\Oc3c(C)c(O)c4c(c3C2=O)OC2=CC(O)=C(C(C)=O)C(=O)[C@@]24C)cc1OC` the IC50 [1] was 1020 nM.
In the case of `CC(=O)C1=C(O)C=C2Oc3c4c(c(C)c(O)c3[C@@]2(C)C1=O)O/C(=C\c1ccc(C)o1)C4=O`, the CC50 at 72 h [2] is reported as > 50000 nM, the IC50 [1] is reported as 160 nM and the CC50 at 72 h [3] is reported as > 50000 nM. The selectivity ratio (Tdp1 [4]) was > 300, the selectivity ratio (Tdp1 [5]) was > 300 and the CC50 (A549 [6]) was 40 nM. For the same compound, the “fold change (FC)” value (A549 [9]) was 2.
For `CC(=O)C1=C(O)C=C2Oc3c4c(c(C)c(O)c3[C@@]2(C)C1=O)O/C(=C\C1CCCCC1)C4=O`, the IC50 [1] was > 15000 nM.
Work on `CC(=O)C1=C(O)C=C2Oc3c4c(c(C)c(O)c3[C@@]2(C)C1=O)O/C(=C\c1cc(C(C)(C)C)cc(C(C)(C)C)c1O)C4=O` yielded a CC50 at 72 h [2] of 6800 nM, an IC50 [1] of 25 nM and a CC50 at 72 h [3] of 14500 nM. For the same compound, the selectivity ratio (Tdp1 [4]) was 272 and the CC50 (A549 [6]) was 558 nM.
With `CC(=O)C1=C(O)C=C2Oc3c4c(c(C)c(O)c3[C@@]2(C)C1=O)O/C(=C\c1ccsc1)C4=O` the IC50 [1] was 3300 nM.
`CC(=O)C1=C(O)C=C2Oc3c4c(c(C)c(O)c3[C@@]2(C)C1=O)O/C(=C\c1cccs1)C4=O` showed an IC50 [1] of 900 nM.
In the case of `CC(=O)C1=C(O)C=C2Oc3c4c(c(C)c(O)c3[C@@]2(C)C1=O)O/C(=C\c1ccoc1)C4=O`, the IC50 [1] is reported as 6730 nM.
`CC(=O)C1=C(O)C=C2Oc3c4c(c(C)c(O)c3[C@@]2(C)C1=O)O/C(=C\c1cccc(Br)c1)C4=O` showed a CC50 at 72 h [2] of 11400 nM, an IC50 [1] of 232 nM and a CC50 at 72 h [3] of 14500 nM. The selectivity ratio (Tdp1 [4]) was 49.1, the selectivity ratio (Tdp1 [5]) was 62.5 and the CC50 (A549 [6]) was 132 nM.
`CC(=O)C1=C(O)C=C2Oc3c4c(c(C)c(O)c3[C@]2(C)C1=O)O/C(=C\c1cc(C(C)(C)C)cc(C(C)(C)C)c1O)C4=O` gave an IC50 [1] of 64 nM.
Compound `CC(=O)C1=C(O)C=C2Oc3c4c(c(C)c(O)c3[C@@]2(C)C1=O)O/C(=C\c1ccccc1Br)C4=O` has a CC50 at 72 h [2] of 4560 nM, an IC50 [1] of 230 nM and a CC50 at 72 h [3] of 15900 nM. It also gave a selectivity ratio (Tdp1 [4]) of 19.8, a selectivity ratio (Tdp1 [5]) of 69.1 and a CC50 (A549 [6]) of 48 nM. The “fold change (FC)” value (A549 [9]) was 2.
With `COc1ccc(/C=C2\Oc3c(C)c(O)c4c(c3C2=O)OC2=CC(O)=C(C(C)=O)C(=O)[C@@]24C)c(OC)c1OC` the CC50 at 72 h [2] was 4600 nM, the IC50 [1] was 340 nM and the CC50 at 72 h [3] was 20000 nM. For the same compound, the selectivity ratio (Tdp1 [4]) was 13.5, the selectivity ratio (Tdp1 [5]) was 58.8 and the CC50 (A549 [6]) was 48 nM. For the same compound, the “fold change (FC)” value (A549 [9]) was 2.
